Reference: ChEMBL document CHEMBL2203068, “Antibacterial butenolides from the Korean tunicate Pseudodistoma antinboja” (2012)
In brackets after ≈: the same amount, converted by molar mass. Activity calls are given as the source filed them. The rule behind the calls is not given here.

Legend:
[1] = system: Staphylococcus aureus; test: Antimicrobial activity against methicillin-sensitive Staphylococcus aureus CCARM 0205 incubated for 24 hrs by microtiter broth dilution method; assay type: functional; conditions: CCARM 0205, 24 h
Outline: (§1)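 Two-fold serial dilutions of compound in DMSO were made in Mueller Hinton broth in 96-well microtiter plates, with 0.64% DMSO final. Each well was inoculated with an overnight bacterial culture at 5 × 10⁵ cfu/mL and incubated at 37 °C for 24 h. MIC was the lowest concentration showing no visible growth.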

[2] = system: Staphylococcus aureus; test: Antimicrobial activity against methicillin-sensitive Staphylococcus aureus CCARM 0027 incubated for 24 hrs by microtiter broth dilution method; assay type: functional; conditions: CCARM 0027, 24 h; outline: as §1
[3] = system: Staphylococcus aureus; test: Antimicrobial activity against methicillin-resistant Staphylococcus aureus CCARM 3635 incubated for 24 hrs by microtiter broth dilution method; assay type: functional; conditions: CCARM 3635, 24 h; outline: as §1
[4] = system: Salmonella typhimurium; test: Antimicrobial activity against Salmonella typhimurium ATCC 14028 incubated for 24 hrs by microtiter broth dilution method; assay type: functional, organism-based; conditions: Salmonella enterica subsp. enterica serovar Typhimurium
Outline: (§2)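 Two-fold serial dilutions of compounds in DMSO were added to Mueller Hinton broth in 96-well microtiter plates (final 0.64% DMSO). Wells were inoculated with overnight bacterial culture at 5 × 10⁵ cfu/mL and incubated at 37 °C for 24 h. The MIC was the lowest concentration with no visible growth.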

[5] = system: Staphylococcus aureus; test: Antimicrobial activity against methicillin-resistant Staphylococcus aureus CCARM 3089 incubated for 24 hrs by microtiter broth dilution method; assay type: functional; conditions: CCARM 3089, 24 h; outline: as §1
[6] = system: Escherichia coli; test: Antimicrobial activity against Escherichia coli ATCC 11775 incubated for 24 hrs by microtiter broth dilution method; assay type: functional, organism-based; outline: as §2
[7] = system: Staphylococcus aureus; test: Antimicrobial activity against methicillin-sensitive Staphylococcus aureus CCARM 3640 incubated for 24 hrs by microtiter broth dilution method; assay type: functional; conditions: CCARM 3640, 24 h; outline: as §1
[8] = system: Staphylococcus aureus; test: Antimicrobial activity against Staphylococcus aureus ATCC 6538 incubated for 24 hrs by microtiter broth dilution method; assay type: functional; outline: as §2
[9] = system: Staphylococcus epidermidis; test: Antimicrobial activity against Staphylococcus epidermidis ATCC 12228 incubated for 24 hrs by microtiter broth dilution method; assay type: functional; outline: as §2
[10] = system: Bacillus subtilis; test: Antimicrobial activity against Bacillus subtilis ATCC 6633 incubated for 24 hrs by microtiter broth dilution method; assay type: functional; outline: as §2
[11] = system: Staphylococcus aureus; test: Antimicrobial activity against methicillin-sensitive Staphylococcus aureus CCARM 0204 incubated for 24 hrs by microtiter broth dilution method; assay type: functional; conditions: CCARM 0204, 24 h; outline: as §1
[12] = system: Staphylococcus aureus; test: Antimicrobial activity against methicillin-resistant Staphylococcus aureus CCARM 3090 incubated for 24 hrs by microtiter broth dilution method; assay type: functional; conditions: CCARM 3090, 24 h; outline: as §1
[13] = system: Staphylococcus aureus; test: Antimicrobial activity against methicillin-resistant Staphylococcus aureus CCARM 3634 incubated for 24 hrs by microtiter broth dilution method; assay type: functional; conditions: CCARM 3634, 24 h; outline: as §1
[14] = system: Klebsiella pneumoniae; test: Antimicrobial activity against Klebsiella pneumoniae ATCC 4352 incubated for 24 hrs by microtiter broth dilution method; assay type: functional, organism-based; outline: as §2
[15] = system: Kocuria rhizophila; test: Antimicrobial activity against Kocuria rhizophila ATCC 9341 incubated for 24 hrs by microtiter broth dilution method; assay type: functional; outline: as §2

Molecule	MIC [1]	MIC [2]	MIC [3]	MIC [4]	MIC [5]	MIC [6]	MIC [7]	MIC ([8]; ATCC 6538, 24 h)	MIC ([9]; ATCC 12228, 24 h)	MIC ([10]; ATCC 6633, 24 h)	MIC [11]	MIC [12]	MIC [13]	MIC [14]	MIC ([15]; ATCC 9341, 24 h)	MIC [8]	MIC [9]	MIC [10]	MIC [15]
O=C1O/C(=C\c2cc(Br)c(O)c(Br)c2)C(c2cc(Br)c(O)c(Br)c2)=C1C(=O)c1cc(Br)c(O)c(Br)c1 [CADIOLIDE B]	2 µg/mL (≈ 2.29 µM)	2 µg/mL (≈ 2.29 µM)	0.5 µg/mL (≈ 0.572 µM)	inactive	1 µg/mL (≈ 1.14 µM)	inactive	1 µg/mL (≈ 1.14 µM)	3.1 µg/mL (≈ 3.55 µM)	3.1 µg/mL (≈ 3.55 µM)	3.1 µg/mL (≈ 3.55 µM)	1 µg/mL (≈ 1.14 µM)	1 µg/mL (≈ 1.14 µM)	1 µg/mL (≈ 1.14 µM)	inactive	3.1 µg/mL (≈ 3.55 µM)				
COc1ccc(C=C2OC(=O)C=C2c2ccc(O)c(Br)c2)cc1	> 32 µg/mL	> 32 µg/mL	> 32 µg/mL	inactive	> 32 µg/mL	inactive	> 32 µg/mL	> 50 µg/mL	25 µg/mL (≈ 67 µM)	50 µg/mL (≈ 134 µM)	> 32 µg/mL	> 32 µg/mL	> 32 µg/mL	inactive	3.1 µg/mL (≈ 8.31 µM)				
O=C1C=C(c2ccc(O)c(Br)c2)/C(=C/c2cc(Br)c(O)c(Br)c2)O1 [RUBROLIDE J]	1 µg/mL (≈ 1.93 µM)	2 µg/mL (≈ 3.87 µM)	2 µg/mL (≈ 3.87 µM)	inactive	4 µg/mL (≈ 7.74 µM)	inactive	2 µg/mL (≈ 3.87 µM)	3.1 µg/mL (≈ 6 µM)	0.8 µg/mL (≈ 1.55 µM)	1.6 µg/mL (≈ 3.09 µM)	2 µg/mL (≈ 3.87 µM)	2 µg/mL (≈ 3.87 µM)	2 µg/mL (≈ 3.87 µM)	inactive	6.3 µg/mL (≈ 12.2 µM)				
CCCCCCCCCC(=O)N[C@@H](Cc1c[nH]c2ccccc12)C(=O)N[C@H](CC(N)=O)C(=O)N[C@@H](CC(=O)O)C(=O)N[C@@H]1C(=O)NCC(=O)N[C@@H](CCCN)C(=O)N[C@@H](CC(=O)O)C(=O)N[C@H](C)C(=O)N[C@@H](CC(=O)O)C(=O)NCC(=O)N[C@H](CO)C(=O)N[C@@H]([C@H](C)CC(=O)O)C(=O)N[C@@H](CC(=O)c2ccccc2N)C(=O)O[C@@H]1C	2 µg/mL (≈ 1.23 µM)	16 µg/mL (≈ 9.87 µM)	> 32 µg/mL		> 32 µg/mL		16 µg/mL (≈ 9.87 µM)				4 µg/mL (≈ 2.47 µM)	> 32 µg/mL	> 32 µg/mL						
CN[C@H](CC(C)C)C(=O)N[C@H]1C(=O)N[C@@H](CC(N)=O)C(=O)N[C@H]2C(=O)N[C@H]3C(=O)N[C@H](C(=O)N[C@H](C(=O)O)c4cc(O)cc(O)c4-c4cc3ccc4O)[C@H](O)c3ccc(c(Cl)c3)Oc3cc2cc(c3O[C@@H]2O[C@H](CO)[C@@H](O)[C@H](O)[C@H]2O[C@H]2C[C@](C)(N)[C@H](O)[C@H](C)O2)Oc2ccc(cc2Cl)[C@H]1O [VANCOMYCIN]	< 0.13 µg/mL						0.25 µg/mL (≈ 0.173 µM)				0.25 µg/mL (≈ 0.173 µM)								
O=C1C=C(c2cc(Br)c(O)c(Br)c2)/C(=C/c2cc(Br)c(O)c(Br)c2)O1 [RUBROLIDE A]	4 µg/mL (≈ 6.71 µM)	4 µg/mL (≈ 6.71 µM)	8 µg/mL (≈ 13.4 µM)	inactive	8 µg/mL (≈ 13.4 µM)	inactive	8 µg/mL (≈ 13.4 µM)	3.1 µg/mL (≈ 5.2 µM)	1.6 µg/mL (≈ 2.69 µM)	1.6 µg/mL (≈ 2.69 µM)	4 µg/mL (≈ 6.71 µM)	8 µg/mL (≈ 13.4 µM)	8 µg/mL (≈ 13.4 µM)	inactive	1.6 µg/mL (≈ 2.69 µM)				
O=C1O/C(=C\c2ccc(O)c(Br)c2)C(c2cc(Br)c(O)c(Br)c2)=C1C(=O)c1cc(Br)c(O)c(Br)c1 [CADIOLIDE D]	0.25 µg/mL (≈ 0.315 µM)	0.5 µg/mL (≈ 0.629 µM)	0.25 µg/mL (≈ 0.315 µM)	inactive	0.5 µg/mL (≈ 0.629 µM)	inactive	0.25 µg/mL (≈ 0.315 µM)	6.3 µg/mL (≈ 7.93 µM)	0.8 µg/mL (≈ 1.01 µM)	6.3 µg/mL (≈ 7.93 µM)	0.5 µg/mL (≈ 0.629 µM)	0.25 µg/mL (≈ 0.315 µM)	1 µg/mL (≈ 1.26 µM)	inactive	1.6 µg/mL (≈ 2.01 µM)				
O=C1O/C(=C\c2cc(Br)c(O)c(Br)c2)C(c2ccc(O)c(Br)c2)=C1C(=O)c1cc(Br)c(O)c(Br)c1 [CADIOLIDE E]	4 µg/mL (≈ 5.03 µM)	2 µg/mL (≈ 2.52 µM)	0.5 µg/mL (≈ 0.629 µM)	inactive	1 µg/mL (≈ 1.26 µM)	inactive	0.25 µg/mL (≈ 0.315 µM)	3.1 µg/mL (≈ 3.9 µM)	6.3 µg/mL (≈ 7.93 µM)	3.1 µg/mL (≈ 3.9 µM)	2 µg/mL (≈ 2.52 µM)	1 µg/mL (≈ 1.26 µM)	2 µg/mL (≈ 2.52 µM)	inactive	0.2 µg/mL (≈ 0.252 µM)				
CC12C[C@@]34C=CC(=O)[C@@](C)(CCC(=O)Nc5c(O)ccc(C(=O)O)c5O)C3[C@H](CC1C4)O2 (stereo partly drawn) [PLATENSIMYCIN]	4 µg/mL (≈ 9.06 µM)	4 µg/mL (≈ 9.06 µM)	8 µg/mL (≈ 18.1 µM)		8 µg/mL (≈ 18.1 µM)		8 µg/mL (≈ 18.1 µM)				4 µg/mL (≈ 9.06 µM)	8 µg/mL (≈ 18.1 µM)	8 µg/mL (≈ 18.1 µM)						
GENTAMICIN																< 0.02 µg/mL	< 0.02 µg/mL	0.05 µg/mL	1.6 µg/mL
O=C1O/C(=C\c2ccc(O)c(Br)c2)C(c2ccc(O)c(Br)c2)=C1C(=O)c1cc(Br)c(O)c(Br)c1 [CADIOLIDE C]	0.25 µg/mL (≈ 0.349 µM)	0.5 µg/mL (≈ 0.698 µM)	< 0.13 µg/mL	inactive	0.5 µg/mL (≈ 0.698 µM)	inactive	< 0.13 µg/mL	0.4 µg/mL (≈ 0.559 µM)	0.4 µg/mL (≈ 0.559 µM)	3.1 µg/mL (≈ 4.33 µM)	0.25 µg/mL (≈ 0.349 µM)	0.25 µg/mL (≈ 0.349 µM)	0.5 µg/mL (≈ 0.698 µM)	inactive	0.2 µg/mL (≈ 0.279 µM)				
COc1ccc(C=C2OC(=O)C=C2c2cc(Br)c(O)c(Br)c2)cc1 [RUBROLIDE P]	> 32 µg/mL	> 32 µg/mL	> 32 µg/mL	inactive	> 32 µg/mL	inactive	> 32 µg/mL	> 50 µg/mL	50 µg/mL (≈ 111 µM)	50 µg/mL (≈ 111 µM)	> 32 µg/mL	> 32 µg/mL	> 32 µg/mL	inactive	6.3 µg/mL (≈ 13.9 µM)				
